Source: PubChem (The Scripps Research Institute Molecular Screening Center)
Most compounds without a hit are left out; they make up all but 3.1% or so of the library.
GPR7 antag = GPR7 receptor antagonists, primary screen, cell-based, fluorescence, single concentration; Neuropeptides B/W receptor type 1 (Homo sapiens), P48145; inhibition, % at 4.4 µM; GPR7-expressing cells, fluorescence antagonist assay; 290,000 compounds, 1.1% hits; in the data active = inhibition above about 16%, passing the limit was not always enough;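 note: cells stimulated with the agonist NPW; 0% = agonist with vehicle and 100% = vehicle without agonist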
OX1R antag-1 = antagonists of human orexin 1 receptor (OX1R). Orexin/Hypocretin receptor type 1 (Homo sapiens), O43613. OX1R-expressing cells, FRET antagonist read-out. inhibition, % at 6.6 µM. 330,000 compounds, 1.8% hits. AID 485270, 2010; in the data active = inhibition mostly above about 38%, no sharp cut-off; inactive = mostly below about 40%;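 note: 0% = agonist challenge alone and 100% = reference antagonist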
Target sequence (O43613 whole entry, looked up): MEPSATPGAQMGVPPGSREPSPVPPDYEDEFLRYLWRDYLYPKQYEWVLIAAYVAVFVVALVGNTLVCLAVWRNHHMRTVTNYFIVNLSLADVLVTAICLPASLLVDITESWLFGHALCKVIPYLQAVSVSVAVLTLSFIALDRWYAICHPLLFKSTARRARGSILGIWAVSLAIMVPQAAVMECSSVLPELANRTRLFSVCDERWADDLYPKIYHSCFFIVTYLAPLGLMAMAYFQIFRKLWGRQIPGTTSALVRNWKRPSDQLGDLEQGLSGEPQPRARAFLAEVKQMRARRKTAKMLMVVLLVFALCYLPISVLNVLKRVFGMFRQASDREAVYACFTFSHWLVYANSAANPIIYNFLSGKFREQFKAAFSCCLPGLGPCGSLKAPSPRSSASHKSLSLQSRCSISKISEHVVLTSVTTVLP
CHO parental Ca = ATP-evoked calcium signal inhibitors, parental CHO, primary screen, counter-screen for OX1R antagonist project, cell-based, fluorescence, Fluo-8 calcium dye; inhibition, % at 5.6 µM; parental CHO-K1, ATP-induced calcium, Fluo-8 fluorescence; 330,000 compounds, 0.63% hits; AID 463079, 2010;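 active = inhibition above that plate's mean sample inhibition plus 3 SD, cut at about 26% in these data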;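 note: 0% = ATP-challenged DMSO wells and 100% = DMSO wells without ATP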
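Material – parental CHO cells · Reagent – ATP stimulus · Compound – single nominal dose of 5.6 µM per compound · Detection – Fluo-8 fluorescence · Read-out basis – percent inhibition of calcium signal · Controls – ATP-challenged DMSO wells low, unchallenged DMSO wells high · Repeats – no replicates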
GalR3 antagonist = GalR3 antagonists in HEK293 cells, primary screen, cell-based, fluorescence readout; Galanin receptor type 3 (Homo sapiens), O60755; HEK293 GalR3-CNG cAMP membrane potential fluorescence; galR3 body fused to GalR1 C-terminus; inhibition, % at 3 µM; 360,000 compounds, 0.44% hits; AID 651719, 2012;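 active = inhibition above the screen-wide average plus 3 SD, cut at about 13% in these data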;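 note: forskolin and galanin both at EC90 stimulate the cells; cAMP rise reported by CNG channel membrane potential dye signal; 0% = forskolin plus galanin with DMSO and 100% = forskolin alone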
OX1R antag-2 = OX1R (HCRTR1) antagonists, primary screen, fluorescence, CHO/OX1R cells, Fluo-8 calcium, orexin A | Fluo-8 calcium fluorescence | AID 434989, 2010 | inhibition, % at 5 µM | 330,000 compounds, 0.43% hits | Orexin/Hypocretin receptor type 1 (Homo sapiens), O43613;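 active = inhibition above its plate's threshold, mean inhibition of all tested compounds on the plate plus 3 SD, cut at about 37% in these data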;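 note: 0% = orexin A challenge wells and 100% = SB-334867-A antagonist wells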
OX1R Ca confirm = OX1R (HCRTR1) antagonists, confirmation, fluorescence, CHO/OX1R cells, Fluo-8 calcium, orexin A; shares compounds with OX1R antag-2; orexin A calcium Fluo-8 fluorescence; inhibition, % at 5 µM; 1,100 compounds, 38% hits; in the data active = inhibition above about 29%;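 note: 0% = agonist challenge alone and 100% = reference antagonist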
CHO Ca counter = ATP-evoked calcium inhibition in parental CHO, counter-screen for OX1R antagonist project, cell-based, fluorescence, CHO-K1, triplicate. shares compounds with OX1R antag-2. ATP-induced calcium, Fluo-8 fluorescence. inhibition, % at 5.6 µM. 1,100 compounds, 9.3% hits. AID 492965, 2010;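 active = inhibition above a per-plate limit, the mean inhibition of that plate's test compounds plus 3 SD, cut at about 25% in these data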;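 note: 0% = ATP challenge with DMSO and 100% = DMSO without ATP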
OX1R HTRF conf = OX1R (HCRTR1) antagonists, confirmation, cell-based, HTRF; shares compounds with OX1R antag-1; OX1R-expressing cells, HTRF antagonist assay; inhibition, % at 6.6 µM; 1,800 compounds, 49% hits; AID 492964, 2010; in the data active = inhibition above about 55%;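 note: CHO cells expressing OX1R stimulated with orexin A at about EC80; 0% = agonist challenge alone and 100% = reference antagonist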
CHO-K1 HTRF = signal inhibition in parental CHO-K1 cells, counter-screen for OX1R antagonist project, cell-based, HTRF | shares compounds with OX1R antag-1 | HTRF counterscreen | inhibition, % at 6.6 µM | 1,800 compounds, 48% hits | AID 493232, 2011; in the data active = inhibition above about 17%;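 note: 0% = agonist challenge with vehicle and 100% = vehicle alone without agonist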
* marks the source's active call; other numbers are inactive results; · = not tested or not shown.

SMILES	GPR7 antag	OX1R antag-1	CHO parental Ca	GalR3 antagonist	OX1R antag-2	OX1R Ca confirm	CHO Ca counter	OX1R HTRF conf	CHO-K1 HTRF
CC(=O)Nc1ccc(S(=O)(=O)N(Cc2ccccc2)c2ccccc2F)cc1	-4	63*	-15	0	38	34*	-3	56*	-5
Cc1ccc(S(=O)(=O)Oc2ccc(/C=N/NC(=O)c3nn(C)cc3[N+](=O)[O-])cc2)cc1	15	17	-14	-5	0	·	·	·	·
CC1CCN(C(=O)CSc2nnc(CNC(=O)c3ccc(F)cc3)o2)CC1	-5	25	-9	-5	-8	·	·	·	·
Cn1nc(C(=O)NNC(=O)CCc2ccccc2Cl)c2ccccc2c1=O	·	18	-20	-4	-26	·	·	·	·
O=C(CSc1nnc(-c2cccs2)o1)N1CCc2ccccc21	-6	10	-14	1	-25	·	·	·	·
CN(Cc1c(C(=O)N/N=C/c2cccc(O)c2)nnn1-c1nonc1N)c1ccccc1	1	87*	9	·	84*	71*	11	88*	-1
C=CCN1[C@@H](C)[C@@H](c2ccccc2)Oc2c(Cl)cccc2S1(=O)=O	·	·	·	-7	·	·	·	·	·
C/C(=N\NC(=O)c1nnn(-c2nonc2N)c1CN(C)c1ccccc1)c1cccs1	-10	53*	-17	-7	40	24	-10	79*	0
COc1cccc(NC(=O)CN(C)C(=O)c2ccccc2-c2nc3ccccc3s2)c1	·	100*	-37	-4	17	17	-5	88*	5
Nc1ncnc2c1ncn2[C@@H]1O[C@H](C(=O)N[C@@H](CCc2ccccc2)C(=O)N2CCN(C(=O)C(F)(F)F)CC2)[C@@H](O)[C@H]1O	·	·	·	-7	·	·	·	·	·
Cc1ccc(-c2nc3ccccc3[nH]2)cc1NC(=O)c1sc2cc(Cl)ccc2c1Cl	12	77*	-14	-2	44*	47*	-11	66*	11
CCCC(CCC)=NNc1ccc(S(=O)(=O)Nc2ccccc2OC)cc1[N+](=O)[O-]	-6	7	-11	0	-17	·	·	·	·
CCNc1nc2c(c(=O)[nH]c(=O)n2C)n1CCCc1ccccc1	-11	5	-4	-8	26	3	3	·	·
C=CCSc1nnc(-c2cc3c(s2)-c2ccccc2CC3)o1	-13	55	0	3	34	-1	-6	·	·
CCCn1c(N)c(C(=O)CSc2nc3ccccc3s2)c(=O)[nH]c1=O	1	27	3	-7	45*	22	3	·	·
CCOC(=O)C1=C(COC(=O)c2ccc3ccccc3c2O)NC(=O)NC1C (configuration not stated)	·	104*	-18	4	101*	100*	-28	91*	-22
CCn1c(N)c(C(=O)Nc2ccccc2C(=O)OC)sc1=S	-11	83*	-10	1	43	42*	-13	86*	7
CSC1=NSC2=NC(=O)/C(=C/c3coc4ccccc4c3=O)C(=N)N12	7	78*	47	-5	66*	27	15	39	-7
O=C(c1ccc(F)cc1)N1CCN2C(=O)c3ccccc3C12c1ccccc1 (configuration not stated)	-6	6	1	-3	-18	·	·	·	·
CCOc1ccccc1NC(=O)CN1C(=O)NC(Cc2c[nH]c3ccccc23)C1=O (configuration not stated)	·	36*	-25	-4	42*	10	-9	34	-5
Cc1ccc(NC(=O)Nc2nnc(-c3ccncc3)s2)cc1C	5	41*	-1	-9	25	16	13	48	10
CSc1cccc(NC(=O)CN(c2cc(C)ccc2C)S(C)(=O)=O)c1	-5	19	1	1	26	2	-15	·	·
